Results on 28 molecules are retold here after article PMC4207547 (Journal of Medicinal Chemistry, 2014).

The test system of one assay is CXCR1.
Assay: not given
To be noted: cited from earlier work.
For the molecule `CC(C)Cc1ccc([C@@H](C)C(=O)NS(C)(=O)=O)cc1` [reparixin, Reparixin], the “effect on CXCL8 binding to CXCR1, in words” value was “no effect”.

The target of another assay is T1, CXCR2 (Homo sapiens, UniProt P25025).
T1 sequence (P25025 1-360): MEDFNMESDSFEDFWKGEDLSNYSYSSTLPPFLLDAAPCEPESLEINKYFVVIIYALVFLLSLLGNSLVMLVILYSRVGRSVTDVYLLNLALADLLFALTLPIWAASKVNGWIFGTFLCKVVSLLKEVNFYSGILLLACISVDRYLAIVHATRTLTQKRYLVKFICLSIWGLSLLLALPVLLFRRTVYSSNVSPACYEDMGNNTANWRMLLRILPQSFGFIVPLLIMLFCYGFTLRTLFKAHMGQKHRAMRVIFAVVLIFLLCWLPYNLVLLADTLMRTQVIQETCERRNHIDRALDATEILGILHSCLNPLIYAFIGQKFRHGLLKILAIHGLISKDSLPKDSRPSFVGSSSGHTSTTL
Kind of assay: CXCL1-stimulated Ca2+ flux in whole human neutrophils. It counts as cell-based. As to conditions: CXCL1-stimulated Ca2+ flux, hPMNs. An outline of the steps:
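Human neutrophils were isolated from blood by dextran sedimentation, Histopaque 1077 gradient and hypotonic RBC lysis (>95% pure, >98% viable). Cells were loaded with FLIPR Calcium 3 dye in HEPES-buffered Ca/Mg-free HBSS with compound or 1% DMSO for 30 min at 37 °C, then resuspended in HEPES-HBSS with Ca2+/Mg2+ and challenged with CXCL1.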
A general note: Calcium flux is commonly read through the fluorescence of an indicator in the cells.
For the molecule `COC(=O)c1ccccc1CSc1ccc(C(=O)Nc2ccc(F)cc2)cn1` [Compound 50, Methyl 2-((5-(4-Fluorophenylcarbamoyl)pyridin-2-ylthio)methyl)benzoate], the “fold improvement in potency relative to 2-carboxylate 51” value is listed as 2 fold. Still for that read-out and setting: the figure for `O=C(Nc1ccc(F)cc1)c1ccc(SCc2ccccc2-c2nn[nH]n2)nc1` [Compound 52, 6-(2-(2H-Tetrazol-5-yl)benzylthio)-N-(4-fluorophenyl)nicotinamide] is roughly 10 fold.

On to `CC1(C)OB(c2ccccc2CSc2ccc(C(=O)Nc3ccc(F)cc3)cn2)OC1(C)C` [Compound 53, N-(4-Fluorophenyl)-6-(2-(4,4,5,5-tetramethyl-1,3,2-dioxaborolan-2-yl)benzylthio)nicotinamide], for which the “fold reduction in activity relative to 7” value is on record as “approximately 7 fold”. The same measure, in the same setting: in the case of `O=C(Nc1ccc(OC(F)(F)F)cc1)c1ccc(SCc2ccccc2B(O)O)nc1` [Compound 54, 2-((5-(4-(Trifluoromethoxy)phenylcarbamoyl)pyridin-2-ylthio)methyl)phenylboronic acid] it was 7 fold; in that of `O=C(Nc1ccncc1)c1ccc(SCc2ccccc2B(O)O)nc1` [Compound 57, 2-((5-(Pyridin-4-ylcarbamoyl)pyridin-2-ylthio)methyl)phenylboronic acid], 14 fold; in that of `O=C(Nc1ccc(O)cc1)c1ccc(SCc2ccccc2B(O)O)nc1` [Compound 58, 2-((5-(4-Hydroxyphenylcarbamoyl)pyridin-2-ylthio)methyl)phenylboronic acid], 3 fold. For `O=C(Nc1ccc(F)cn1)c1ccc(SCc2ccccc2B(O)O)nc1` [Compound 59, 2-((5-(5-Fluoropyridin-2-ylcarbamoyl)pyridin-2-ylthio)methyl)phenylboronic acid], the “fold reduction in activity relative to 7” value worked out at 8 fold.

In the case of `O=C(c1ccc(SCc2ccccc2B(O)O)nc1)N(Cc1ccncc1)c1ccc(F)cc1` [Compound 61, 2-((5-((4-Fluorophenyl)(pyridin-4-ylmethyl)carbamoyl)pyridin-2-ylthio)methyl)phenylboronic acid], the “fold lower potency than 60” value is reported as 11 fold.

Staying with this assay, now noted: hPMNs; SAR discussion.
On to `O=C(Nc1ccc(F)cc1)c1ccc(SC2CCOC2=O)nc1` (stereo not shown) [Compound 9, N-(4-Fluorophenyl)-6-(2-oxotetrahydrofuran-3-ylthio)nicotinamide], for which the “activity against CXCL1-stimulated Ca2+ flux, in words” value (“activity … in words” below) is recorded as “loss of activity”. The same measure, in the same setting: the entry for `O=C(Nc1ccc(F)cc1)c1ccc(SCS(=O)(=O)c2ccccc2)nc1` [Compound 10, N-(4-Fluorophenyl)-6-(phenylsulfonylmethylthio)nicotinamide] is “loss of activity”.

For `O=C(Nc1ccc(F)cc1)c1ccc(SC[N+](=O)[O-])nc1` [Compound 11, N-(4-Fluorophenyl)-6-(nitromethylthio)nicotinamide], the “activity … in words” value is given as “loss of activity”. `CCOP(=O)(CSc1ccc(C(=O)Nc2ccc(F)cc2)cn1)OCC` [Compound 12, Diethyl (5-(4-fluorophenylcarbamoyl)pyridin-2-ylthio)methylphosphonate]: the “activity … in words” value is “loss of activity”. Consider `O=C(Nc1ccc(F)cc1)c1ccc(Sc2ccccc2)nc1` [Compound 45, N-(4-Fluorophenyl)-6-(phenylthio)nicotinamide], for which the “activity … in words” value is “loss of activity”.

In the case of `COC(=O)c1ccc(CSc2ccc(C(=O)Nc3ccc(F)cc3)cn2)cc1` [Compound 46, Methyl 4-((5-(4-Fluorophenylcarbamoyl)pyridin-2-ylthio)methyl)benzoate], the “activity … in words” value is “inactive”.

Turning to `COC(=O)c1cccc(CSc2ccc(C(=O)Nc3ccc(F)cc3)cn2)c1` [Compound 48, Methyl 3-((5-(4-Fluorophenylcarbamoyl)pyridin-2-ylthio)methyl)benzoate], the “activity … in words” value is “inactive”.

For the molecule `O=C(O)c1ccc(NC(=O)c2ccc(SCc3ccccc3B(O)O)nc2)cc1` [Compound 55, 4-(6-(2-Boronobenzylthio)nicotinamido)benzoic acid], the “activity … in words” value is “abrogated all activity”. Regarding `O=C(Nc1ccc(-c2nn[nH]n2)cc1)c1ccc(SCc2ccccc2B(O)O)nc1` [Compound 56, 2-((5-(4-(2H-Tetrazol-5-yl)phenylcarbamoyl)pyridin-2-ylthio)methyl)phenylboronic acid], the “activity … in words” value was “abrogated all activity”. In the case of `O=C(c1ccc(SCc2ccccc2B(O)O)nc1)N(CC1CCCCN1)c1ccc(F)cc1` (stereo not shown) [Compound 62, 2-((5-((4-Fluorophenyl)(piperidin-2-ylmethyl)carbamoyl)pyridin-2-ylthio)methyl)phenylboronic acid], the “activity … in words” value is on record as “completely devoid of activity”. As to `O=C(O)CN(C(=O)c1ccc(SCc2ccccc2B(O)O)nc1)c1ccc(F)cc1` [Compound 63, 2-(6-(2-Boronobenzylthio)-N-(4-fluorophenyl)nicotinamido)acetic acid], the “activity … in words” value is recorded as “A similar finding”.

The same assay, now with this note: inhibition of CXCL1-stimulated Ca2+ flux in whole hPMNs; mean ± standard error.
Turning to “N-(4-Fluorophenyl)-6-(4-(5-methyl-1,2,4-oxadiazol-3-yl)benzylthio)nicotinamide [Compound 18]”, the IC50 (usually the midpoint of a concentration-inhibition curve) was greater than 5 µM.

Staying with this assay, now noted: read-out: inhibition of CXCL1-mediated intracellular Ca2+ release.
With `O=C(Nc1ccc(F)cc1)c1ccc(SCC2CCCCO2)nc1` (stereo not shown) [Compound 13, N-(4-Fluorophenyl)-6-((tetrahydro-2H-pyran-2-yl)methylthio)nicotinamide], the inhibition (as a rule, the relative decrease from the control value, in per cent) at 5 µM is greater than 50%.

For `O=C(Nc1ccc(F)cc1)c1ccc(SCc2ccncc2)nc1` [Compound 15, N-(4-Fluorophenyl)-6-(pyridin-4-ylmethylthio)nicotinamide], the inhibition at 5 µM is greater than 50%. Take `O=C(Nc1ccc(F)cc1)c1ccc(SCC2CCOCC2)nc1` [Compound 17, N-(4-Fluorophenyl)-6-((tetrahydro-2H-pyran-4-yl)methylthio)nicotinamide]: the inhibition at 5 µM is greater than 50%. Take `O=C(Nc1ccc(F)cc1)c1ccc(SCC2CCCO2)nc1` (stereo not shown) [Compound 20, N-(4-Fluorophenyl)-6-((tetrahydrofuran-2-yl)methylthio)nicotinamide]: the inhibition at 5 µM is greater than 50%.

With `O=C(Nc1ccc(F)cc1)c1ccc(SCc2ccc([N+](=O)[O-])o2)nc1` [Compound 22, N-(4-Fluorophenyl)-6-((5-nitrofuran-2-yl)methylthio)nicotinamide], the inhibition at 5 µM is greater than 50%. On the same count and under the same terms, the figure for `O=C(Nc1ccc(F)cc1)c1ccc(SCc2ccccc2)nc1` [Compound 30, 6-(Benzylthio)-N-(4-fluorophenyl)nicotinamide] is greater than 50%. Consider `O=C(Nc1ccc(F)cc1)c1ccc(SCc2ccc(Cl)c(Cl)c2)nc1` [Compound 43, 6-(3,4-Dichlorobenzylthio)-N-(4-fluorophenyl)nicotinamide], for which the inhibition at 5 µM was greater than 50%.
